Results as given in ChEMBL document CHEMBL6114936, “S-MGBs bearing amidine tail groups are potent, selective antiplasmodial agents” (RSC Med Chem, 2025).
Active and inactive are the calls of the source. The rule behind the calls is not given here.

Experiments:
[1] = Cytotoxicity against HEK293 cells assessed as cell growth inhibition measured after 72 hrs by resazurin dye based fluorescence assay relative to IC50; assay type: toxicity; conditions: human
Summary of the method: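 HEK293 cells grown in DMEM with 10% FBS and exposed to compound for 72 h at 37 °C, 5% CO2. Medium was then replaced with 44 μM resazurin, incubated 5–6 h more, and fluorescence read at 530/595 nm. Top concentration 80 μM. Curves were duplicate, 11-point dose response.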

[2] = Selectivity ratio of IC50 for antiplasmodial activity against ring stage chloroquine-resistant Plasmodium falciparum Dd2 to IC50 for antiplasmodial activity against ring stage chloroquine-sensitive Plasmodium falciparum 3D7; assay type: functional
Summary of the method: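 Ring-stage P. falciparum Dd2 and 3D7, twice sorbitol-synchronised, in RPMI-1640 with 25 mM HEPES, 5% human AB serum, Albumax II, hypoxanthine. Exposed 72 h at 37 °C (90% N2/5% CO2/5% O2), 11-point dose response. DAPI stain, confocal imaging, % inhibition against in-plate controls, four-parameter IC50. Two independent duplicate runs. Ratio is Dd2 IC50/3D7 IC50.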

[3] = Selectivity index, ratio of IC50 for HEK293 cells to IC50 for antiplasmodial activity against ring stage chloroquine-sensitive Plasmodium falciparum 3D7; assay type: toxicity, cell-based; conditions: human, read-out: Ratio IC50
Summary of the method: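 SI is HEK293 IC50 divided by P. falciparum 3D7 IC50. Parasites were sorbitol-synchronized twice, and rings were exposed 72 h at 37 °C (90% N2, 5% CO2, 5% O2), then DAPI-stained and imaged confocally. […] Where no accurate HEK293 IC50 was obtained, a relative IC50 or the top concentration was used and SI reported as a bound.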

[4] = tested on: DNA; assay: Binding affinity to 5'-CGCATATATGCG-3' DNA (unknown origin) assessed as appearance of small m/z peak corresponding to free ds DNA oligo at 100 uM by native mass spectrometry; assay type: nucleic-acid assay
Summary of the method: (§1)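 Final sample: 9 μM DNA, 100 μM KCl, 100 μM S-MGB, 1% DMSO in 150 mM ammonium acetate pH 7. DNA with 1% DMSO and no ligand served as control. Sprayed in negative mode at 1.0–1.2 kV. Free, monomer- and dimer-bound DS species were read by charge state.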

[5] = tested on: DNA; assay: Binding affinity to 5'-CGCATATATGCG-3' DNA (unknown origin) assessed as bound as dimer [DS + 2 M] in charge states 5- and 4- at 100 uM by native mass spectrometry; assay type: nucleic-acid assay; summary of the method: as §1
[6] = tested on: DNA; assay: Binding affinity to 5'-CGCATATATGCG-3' DNA (unknown origin) assessed as bound as monomer [DS + 1 M] in charge states 5- at 100 uM by native mass spectrometry; assay type: nucleic-acid assay; summary of the method: as §1

| SMILES | IC50 at 72 h [1] [µM] | other results |
| --- | --- | --- |
| Cn1cc(NC(=O)c2cc(NC(=O)c3ccc(NC(=O)c4cccc(F)c4)cc3)cn2C)cc1C(=O)NCCC(=N)N | 40 | – |
| Cn1cc(NC(=O)c2cc(NC(=O)c3ccc(/C=C/c4ccc5nsnc5c4)cc3)cn2C)cc1C(=O)NCCN1CCOCC1 | 11 | – |
| CCc1nc(N)nc(N)c1-c1ccc(Cl)cc1 [PYRIMETHAMINE] | – | Ratio IC50 [2]: >29740 |
| CC(C)CCn1cc(NC(=O)c2cc(NC(=O)c3cc(NC(=N)c4cc5ccccc5cn4)cn3C)cn2C)cc1C(=O)NCCCN(C)C | 40 | – |
| COc1cccc(/C=C/c2ccc(C(=O)Nc3cc(C(=O)Nc4cc(C(=O)NCCCN(C)C)n(C)c4)n(C)c3)cc2)c1 | 35 | selectivity ratio [3]: > 195 |
| Cn1cc(NC(=O)c2cc(NC(=O)c3ccc(/C=C/c4cccc(F)c4)cc3)cn2C)cc1C(=O)NCCC(=N)N | 40 | – |
| Cn1cc(NC(=O)c2cc(NC(=O)c3ccc(/C=C/c4ccc5ccccc5c4)cc3)cn2C)cc1C(=O)NCCC(=N)N | 80 | selectivity ratio [3]: > 265; Activity [4]: Active; Activity [5]: Active; Activity [6]: Active |
| Cn1cc(NC(=O)c2cc(NC(=O)c3ccc(/C=C/c4ccncc4)cc3)cn2C)cc1C(=O)NCCC(=N)N | 40 | selectivity ratio [3]: > 613; Activity [5]: Active; Activity [6]: inactive |
| Cn1cc(NC(=O)c2cc(NC(=O)c3ccc(NC(=O)c4ccc(F)cc4)cc3)cn2C)cc1C(=O)NCCC(=N)N | 35 | – |
| CC(C)CCc1sc(NC(=O)c2cc(NC(=O)c3cc(NC(=O)c4cccc(F)c4)cn3C)cn2C)nc1C(=O)NCCCN(C)C | 40 | – |
| Cn1cc(NC(=O)c2cc(NC(=O)c3ccc(/C=C/c4ccc(F)cc4)cc3)cn2C)cc1C(=O)NCCC(=N)N | 40 | – |
| Cn1cc(NC(=O)c2cc(NC(=O)c3ccc(/C=C/C(=O)Nc4ccccc4O)cc3)cn2C)cc1C(=O)NCCC(=N)N | 40 | – |
| Cn1cc(NC(=O)c2cc(NC(=O)c3ccc(/C=C/c4ccc(C(F)(F)F)cc4)cc3)cn2C)cc1C(=O)NCCN1CCOCC1 | 40 | – |
| COc1cccc(/C=C/c2ccc(C(=O)Nc3cc(C(=O)Nc4cc(C(=O)NCCC(=N)N)n(C)c4)n(C)c3)cn2)c1 | 45 | selectivity ratio [3]: > 336; Activity [5]: Active; Activity [6]: inactive |
| COc1ccc(/C=C/c2ccc(C(=O)Nc3cc(C(=O)Nc4cc(C(=O)NCCC(=N)N)n(C)c4)n(C)c3)cc2)cc1.O=C(O)C(F)(F)F | 40 | Ratio IC50 [2]: 1.4 |
| CN(C)CCCNC(=O)c1cc(NC(=O)c2cc(NC(=O)c3cc(NC(=N)c4cc5ccccc5cn4)cn3C)cn2C)cn1C | 21 | – |
| COc1cccc(/C=C/c2ccc(C(=O)Nc3cc(C(=O)Nc4cc(C(=O)NCCN(C)C)n(C)c4)n(C)c3)cc2)c1 | 20 | – |
